Columns and labels:
[1] = Selectivity index, ratio of IC50 for cytotoxicity against human MRC5 cells to IC50 for antiproliferative activity against human A2780 cells; settings: MRC5 cells versus A2780 cells
MCF7 [2] = assay: Cell cycle arrest in human MCF7 cells assessed as subG1 accumulation at 1 uM incubated for 24 hrs by propidium iodide based flow cytometry (reference value: 0.6 to 3 %); assay type: functional
MCF7 [3] = assay: Cell cycle arrest in human MCF7 cells assessed as subG1 accumulation at 5 uM incubated for 24 hrs by propidium iodide based flow cytometry (reference value: 0.6 to 3 %); assay type: functional
MCF7 [4] = assay: Cell cycle arrest in human MCF7 cells assessed as G1 accumulation at 5 uM incubated for 24 hrs by propidium iodide based flow cytometry (reference value: 49.6 to 55.1 %); assay type: functional
MCF7 [5] = assay: Cell cycle arrest in human MCF7 cells assessed as G1 accumulation at 10 uM incubated for 24 hrs by propidium iodide based flow cytometry (reference value: 49.6 to 55.1 %); assay type: functional
MCF7 [6] = assay: Cell cycle arrest in human MCF7 cells assessed as S phase accumulation at 1 uM incubated for 24 hrs by propidium iodide based flow cytometry (reference value: 17.3 to 28.5 %); assay type: functional
MCF7 [7] = assay: Cell cycle arrest in human MCF7 cells assessed as S phase accumulation at 5 uM incubated for 24 hrs by propidium iodide based flow cytometry (reference value: 17.3 to 28.5 %); assay type: functional
MCF7 [8] = assay: Cell cycle arrest in human MCF7 cells assessed as S phase accumulation at 10 uM incubated for 24 hrs by propidium iodide based flow cytometry (reference value: 17.3 to 28.5 %); assay type: functional
MCF7 [9] = assay: Cell cycle arrest in human MCF7 cells assessed as G2/M phase accumulation at 5 uM incubated for 24 hrs by propidium iodide based flow cytometry (reference value: 17.2 to 26.8 %); assay type: functional
MCF7 [10] = assay: Induction of apoptosis in human MCF7 cells assessed as viable cells at 1 uM incubated for 24 hrs by annexin V FITC and propidium iodide staining based flow cytometry (reference value: 76 to 95.9 %); assay type: functional; settings: MCF7, 24 h, read-out: Activity
MCF7 [11] = assay: Induction of apoptosis in human MCF7 cells assessed as viable cells at 5 uM incubated for 24 hrs by annexin V FITC and propidium iodide staining based flow cytometry (reference value: 76 to 95.9 %); assay type: functional; settings: MCF7, 24 h, read-out: Activity
MCF7 [12] = assay: Induction of apoptosis in human MCF7 cells assessed as viable cells at 10 uM incubated for 24 hrs by annexin V FITC and propidium iodide staining based flow cytometry (reference value: 76 to 95.9 %); assay type: functional; settings: MCF7, 24 h, read-out: Activity
MCF7 [13] = assay: Induction of apoptosis in human MCF7 cells assessed as early apoptotic cells at 5 uM incubated for 24 hrs by annexin V FITC and propidium iodide staining based flow cytometry (reference value: 0 to 9 %); assay type: functional
MCF7 [14] = assay: Induction of apoptosis in human MCF7 cells assessed as early apoptotic cells at 10 uM incubated for 24 hrs by annexin V FITC and propidium iodide staining based flow cytometry (reference value: 0 to 9 %); assay type: functional
MCF7 [15] = assay: Induction of apoptosis in human MCF7 cells assessed as late apoptotic cells at 5 uM incubated for 24 hrs by annexin V FITC and propidium iodide staining based flow cytometry (reference value: 0 to 2.5 %); assay type: functional
MCF7 [16] = assay: Induction of apoptosis in human MCF7 cells assessed as necrotic cells at 1 uM incubated for 24 hrs by annexin V FITC and propidium iodide staining based flow cytometry (reference value: 4.1 to […]); assay type: functional
MCF7 [17] = assay: Induction of apoptosis in human MCF7 cells assessed as necrotic cells at 5 uM incubated for 24 hrs by annexin V FITC and propidium iodide staining based flow cytometry (reference value: 4.1 to […]); assay type: functional
MCF7 [18] = assay: Induction of apoptosis in human MCF7 cells assessed as necrotic cells at 10 uM incubated for 24 hrs by annexin V FITC and propidium iodide staining based flow cytometry (reference value: 4.1 to […]); assay type: functional
MCF7 [19] = assay: Induction of apoptosis in human MCF7 cells incubated for 24 hrs by annexin V FITC and propidium iodide staining based flow cytometry; assay type: functional, cell-based
MCF7 [20] = assay: Antiproliferative activity against human MCF7 cells assessed as cell viability at 5 uM incubated for 48 hrs by MTT assay (reference value: 100 %); assay type: functional; settings: MCF7, 48 h, read-out: Activity
Summary of the method: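 Preliminary single-dose screen by MTT assay. MCF-7 cells grown in DMEM/10% FBS were exposed to 5 μM compound for 48 h, and growth% was determined. Values are mean ± S.D., n = 6.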

[21] = Selectivity index, ratio of IC50 for cytotoxicity against human MRC5 cells to IC50 for antiproliferative activity against human HT-29 cells; settings: MRC5 cells versus HT-29 cells
Rattus norvegicus [22] = assay: Antiinflammatory activity against albino rats assessed as inhibition of carrageenan-induced paw edema at 0.5 mmol, po measured after 2 hrs relative to control; assay type: functional
Summary of the method: (§1)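 Carrageenan rat paw edema (Winter method) in male and female adult albino rats (100-140 g). […] Swelling inhibition expressed as % of control at 2-4 h after carrageenan injection.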

Rattus norvegicus [23] = assay: Antiinflammatory activity against albino rats assessed as inhibition of carrageenan-induced paw edema at 0.5 mmol, po measured after 4 hrs relative to control; assay type: functional; summary of the method: as §1

Structure (SMILES) | selectivity ratio [1] | Activity (MCF7 [2]) [%] | Activity (MCF7 [3]) [%] | Activity (MCF7 [4]) [%] | Activity (MCF7 [5]) [%] | Activity (MCF7 [6]) [%] | Activity (MCF7 [7]) [%] | Activity (MCF7 [8]) [%] | Activity (MCF7 [9]) [%] | viability at 1 µM (MCF7 [10]) [%] | viability at 5 µM (MCF7 [11]) [%] | viability at 10 µM (MCF7 [12]) [%] | Activity (MCF7 [13]) [%] | Activity (MCF7 [14]) [%] | Activity (MCF7 [15]) [%] | Activity (MCF7 [16]) [%] | Activity (MCF7 [17]) [%] | Activity (MCF7 [18]) [%] | other results
CCC1SCC(=O)N1c1c(C#N)c2n(c1C(=O)Nc1ccccc1)CCC2 (stereo unspecified) | 3 to 15 | 2.4 | 2.4 | 59.4 | 59.1 | 20.6 | 17.8 | 14.2 | 15.8 | 80.1 | 77.8 | 66.6 | 14.3 | 19.5 | 6.9 | 1 | 0.9 | 3.7 | Activity (MCF7 [19]): Dose-dependent effect
CC(C)C/C=N/c1c(C#N)c2n(c1C(=O)Nc1ccc(Br)cc1)CCC2 | 39 to 258 | 1 | 0.9 | 30.2 | 29.6 | 55.6 | 55.1 | 55.2 | 14.4 | 55.4 | 58.9 | 57.6 | 16.5 | 15.6 | 11.2 | 20.8 | 13.4 | 14.7 | viability at 5 µM (MCF7 [20]): 56%; selectivity ratio [21]: 39 to 258; inhibition (INH) (Rattus norvegicus [22]): 18.13%; inhibition (INH) (Rattus norvegicus [23]): 30.82%

Source: ChEMBL document CHEMBL4312005, “Optimization of pyrrolizine-based Schiff bases with 4-thiazolidinone motif: Design, synthesis and investigation of cytotoxicity and anti-inflammatory potency” (Eur J Med Chem, 2020)
